Test results reported in ChEMBL document CHEMBL1833950, “Inhibition of steroid sulfatase with 4-substituted estrone and estradiol derivatives” (Bioorg Med Chem, 2011).
Blank lines part the entries; values can stand above or below the compound they belong to. Activity calls are given as the source filed them. No cut-off for these calls is given here.

How the values were obtained:
Steryl-sulfatase [1] = molecular target: T1, Steryl-sulfatase (Homo sapiens, UniProt P08842); assay: (§1) Inhibition of human steroid sulfatase using 4-methylumbelliferyl sulfate substrate after 10 mins by fluorescence assay
T1 sequence (P08842 whole entry): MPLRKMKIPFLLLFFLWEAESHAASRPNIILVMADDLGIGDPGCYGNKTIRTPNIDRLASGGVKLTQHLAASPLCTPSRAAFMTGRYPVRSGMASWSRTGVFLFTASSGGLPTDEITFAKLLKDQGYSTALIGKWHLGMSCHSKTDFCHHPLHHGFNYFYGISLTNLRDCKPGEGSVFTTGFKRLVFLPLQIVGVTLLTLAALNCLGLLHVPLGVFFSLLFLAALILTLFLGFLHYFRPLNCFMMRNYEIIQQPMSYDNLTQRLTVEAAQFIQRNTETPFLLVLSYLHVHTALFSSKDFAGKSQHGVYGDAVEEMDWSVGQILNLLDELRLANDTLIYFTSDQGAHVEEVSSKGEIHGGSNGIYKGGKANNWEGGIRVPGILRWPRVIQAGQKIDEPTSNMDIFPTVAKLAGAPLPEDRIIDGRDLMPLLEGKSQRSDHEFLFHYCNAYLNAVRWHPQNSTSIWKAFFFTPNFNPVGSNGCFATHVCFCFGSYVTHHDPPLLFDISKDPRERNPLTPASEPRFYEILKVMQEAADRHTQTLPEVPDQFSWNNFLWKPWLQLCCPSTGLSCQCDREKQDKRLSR
In short: (§2)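 Inhibitor is added in DMSO/Tris (1:1) and the reaction is started with enzyme. 4-MUS is 200 µM final. 4-Methylumbelliferone fluorescence (ex 360/em 460 nm) is followed for 10 min at 25 °C. Triplicates; percent activity is taken versus an inhibitor-free control and IC50 derived.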

[2] = molecular target: T2, Steryl-sulfatase (Homo sapiens) (UniProt P08842); assay: Inhibition of human steroid sulfatase using 4-methylumbelliferyl sulfate substrate at 50 uM by fluorescence assay
T2 sequence (whole entry): T1 sequence (P08842 whole entry)

[3] = molecular target: T2, Steryl-sulfatase (Homo sapiens); assay: (§3) Inhibition of human steroid sulfatase using 4-methylumbelliferyl sulfate substrate after 5 mins by Kitz-Wilson plot analysis
Steryl-sulfatase [4] = molecular target: T1, Steryl-sulfatase; assay: as §3
Steryl-sulfatase [5] = molecular target: T1, Steryl-sulfatase; assay: Time-dependent inhibition of human steroid sulfatase using 4-methylumbelliferyl sulfate substrate by Kitz-Wilson plot analysis
Steryl-sulfatase [6] = molecular target: T1, Steryl-sulfatase; assay: Inhibition of human purified steroid sulfatase; in short: as §2
[7] = molecular target: T2, Steryl-sulfatase (Homo sapiens); assay: Reversible inhibition of human steroid sulfatase using 4-methylumbelliferyl sulfate substrate assessed as enzyme activity recovery at 1 uM after 60 mins by fluorescence assay; parameters: scale not given: the % may be the effect or the level left
In short: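 Aliquots are assayed with 4 mM 4-MUS at 0 and 60 min. The rest is dialysed against 0.1 M Tris-HCl pH 7.0, 0.1% Triton X-100, with activity measured at 540, 1020 and 1500 min. Triplicates, with an inhibitor-free control.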

[8] = molecular target: T2, Steryl-sulfatase (Homo sapiens); assay: Ratio of Kinact to Ki for human steroid sulfatase after 5 mins by Kitz-Wilson plot analysis
[9] = molecular target: T2, Steryl-sulfatase (Homo sapiens); assay: Inhibition of human steroid sulfatase using 4-methylumbelliferyl sulfate substrate at 10 uM after 60 mins by fluorescence assay
Steryl-sulfatase [10] = molecular target: T1, Steryl-sulfatase; assay: Non-Competitive inhibition of human steroid sulfatase using 4-methylumbelliferyl sulfate substrate by Lineweaver-Burk plot analysis
Steryl-sulfatase [11] = molecular target: T1, Steryl-sulfatase; assay: Inhibition of human steroid sulfatase using 4-methylumbelliferyl sulfate substrate over 50 mins by Kitz-Wilson plot analysis
[12] = molecular target: T2, Steryl-sulfatase (Homo sapiens); assay: Inhibition of human steroid sulfatase using 4-methylumbelliferyl sulfate as substrate at 10 uM by fluorescence assay
[13] = molecular target: T2, Steryl-sulfatase (Homo sapiens); assay: Inhibition of human steroid sulfatase using 4-methylumbelliferyl sulfate substrate at 1 uM after 60 mins by fluorescence assay
[14] = molecular target: T2, Steryl-sulfatase (Homo sapiens); assay: as §1; in short: as §2
Steryl-sulfatase [15] = molecular target: T1, Steryl-sulfatase; assay: Mixed type inhibition of human steroid sulfatase using 4-methylumbelliferyl sulfate substrate by Lineweaver-Burk plot analysis
[16] = Aqueous solubility of the compound; type: physicochemical; conditions: buffer
[17] = molecular target: T2, Steryl-sulfatase (Homo sapiens); assay: Reversible inhibition of human steroid sulfatase using 4-methylumbelliferyl sulfate as substrate at 50 uM after 10 mins by fluorescence assay

Compound: C[C@]12CC[C@@H]3c4ccc(O)c(Br)c4CC[C@H]3[C@@H]1CCC2=O
IC50 (Steryl-sulfatase [1]): 4.8 µM

Compound: C[C@]12CC[C@@H]3c4cc(C=O)c(O)cc4CC[C@H]3[C@@H]1CC[C@@]2(O)Cc1ccccc1
inhibition [9]: 15%

Compound: C[C@]12CC[C@@H]3c4ccc(O)c(CO)c4CC[C@H]3[C@@H]1CCC2=O
inhibition [2]: 46%

Compound: C[C@]12CC[C@@H]3c4ccc(O)c([N+](=O)[O-])c4CC[C@H]3[C@@H]1CCC2=O
Ki (Steryl-sulfatase [10]): 1.4 µM | IC50 (Steryl-sulfatase [1]): 2.4 µM

Compound: C[C@]12CC[C@@H]3c4cc([N+](=O)[O-])c(O)cc4CC[C@H]3[C@@H]1CCC2=O
IC50 (Steryl-sulfatase [1]): 17 µM

Compound: C[C@]12CC[C@@H]3c4cc(Br)c(O)cc4CC[C@H]3[C@@H]1CCC2=O
IC50 (Steryl-sulfatase [1]): 40 µM

Compound: C[C@]12CC[C@@H]3c4ccc(O)c(C=O)c4CC[C@H]3[C@@H]1CC[C@@]2(O)Cc1ccccc1
Ki (Steryl-sulfatase [11]): 0.085 µM | Kinact [3]: 0.021 min⁻¹ | Ki (Steryl-sulfatase [5]): 0.085 µM | Activity [7]: 14% | Ratio [8]: 2.3 ×10⁵ /M/min | Inhibition activity (active/inactive) [12]: Active | inhibition [13]: 95% | inhibition [14]: Dose-dependent effect

Compound: C[C@]12CC[C@@H]3c4ccc(O)c([N+](=O)[O-])c4CC[C@H]3[C@@H]1CC[C@@H]2O
IC50 (Steryl-sulfatase [1]): 2.8 µM

Compound: C[C@]12CC[C@@H]3c4cc(Br)c(O)c(C=O)c4CC[C@H]3[C@@H]1CCC2=O
Inhibition activity (active/inactive) [12]: inactive | inhibition [14]: inactive | IC50 (Steryl-sulfatase [1]): 145 µM

Other lines, results leading:

Ki (Steryl-sulfatase [1]): 0.25 µM
Compound: C[C@]12CC[C@@H]3c4ccc(O)cc4CC[C@H]3[C@@H]1CC[C@@]2(O)Cc1ccccc1

inhibition [2]: 4%
Compound: C[C@]12CC[C@@H]3c4ccc(O)c(CN)c4CC[C@H]3[C@@H]1CC[C@@H]2O

Kinact [3]: 0.13 min⁻¹ | Ki (Steryl-sulfatase [4]): 1.5 µM | Ki (Steryl-sulfatase [5]): 1.5 µM | Ki (Steryl-sulfatase [6]): 1.5 µM | Activity [7]: 2% | Ratio [8]: 1 ×10⁵ /M/min
Compound: C[C@]12CC[C@@H]3c4ccc(O)c(C=O)c4CC[C@H]3[C@@H]1CCC2=O

IC50 (Steryl-sulfatase [1]): 3.3 µM
Compound: C[C@]12CC[C@@H]3c4ccc(O)c(F)c4CC[C@H]3[C@@H]1CCC2=O

IC50 (Steryl-sulfatase [1]): 6.7 µM
Compound: C[C@]12CC[C@@H]3c4ccc(O)c(C#N)c4CC[C@H]3[C@@H]1CCC2=O

IC50 (Steryl-sulfatase [1]): 215 µM
Compound: C[C@]12CC[C@@H]3c4ccc(O)c(C(=O)O)c4CC[C@H]3[C@@H]1CCC2=O

IC50 (Steryl-sulfatase [1]): 26 µM
Compound: C[C@]12CC[C@@H]3c4cc([N+](=O)[O-])c(O)c([N+](=O)[O-])c4CC[C@H]3[C@@H]1CCC2=O

inhibition [2]: 45%
Compound: C=Cc1c(O)ccc2c1CC[C@@H]1[C@@H]2CC[C@]2(C)C(=O)CC[C@@H]12

Ki (Steryl-sulfatase [15]): 0.09 µM | Ki (Steryl-sulfatase [1]): 0.03 µM
Compound: C[C@]12CC[C@@H]3c4ccc(O)c(F)c4CC[C@H]3[C@@H]1CC[C@@]2(O)Cc1ccccc1

inhibition [2]: 43%
Compound: C[C@]12CC[C@@H]3c4ccc(O)c(N)c4CC[C@H]3[C@@H]1CC[C@@H]2O

Inhibition activity (active/inactive) [12]: inactive | inhibition [14]: inactive
Compound: C[C@]12CC[C@@H]3c4ccc(C=O)cc4CC[C@H]3[C@@H]1CCC2=O

Inhibition activity (active/inactive) [12]: inactive | inhibition [14]: inactive
Compound: C[C@]12CC[C@@H]3c4cc(C=O)c(O)cc4CC[C@H]3[C@@H]1CCC2=O

solubility [16]: soluble | Inhibition activity (active/inactive) [12]: inactive | IC50 (Steryl-sulfatase [1]): 224 µM
Compound: C[C@]12CC[C@@H]3c4cc(C=O)c(O)c(C=O)c4CC[C@H]3[C@@H]1CCC2=O

inhibition [17]: < 50% | Inhibition activity (active/inactive) [12]: inactive | inhibition [14]: inactive
Compound: C[C@]12CC[C@@H]3c4cc([N+](=O)[O-])c(O)c(C=O)c4CC[C@H]3[C@@H]1CCC2=O
